pIC50, pKi: −log10 of the molar value.
Tests used:
[1] = biological target: T1, Adenosine receptor A3 (Homo sapiens, UniProt P0DMS8); assay: Displacement of [3H]MRE3008-F20 from human Adenosine A3 receptor expressed in HEK cells; range 2.7-3.4; type: cell-based, HEK293
T1 sequence (P0DMS8 whole entry): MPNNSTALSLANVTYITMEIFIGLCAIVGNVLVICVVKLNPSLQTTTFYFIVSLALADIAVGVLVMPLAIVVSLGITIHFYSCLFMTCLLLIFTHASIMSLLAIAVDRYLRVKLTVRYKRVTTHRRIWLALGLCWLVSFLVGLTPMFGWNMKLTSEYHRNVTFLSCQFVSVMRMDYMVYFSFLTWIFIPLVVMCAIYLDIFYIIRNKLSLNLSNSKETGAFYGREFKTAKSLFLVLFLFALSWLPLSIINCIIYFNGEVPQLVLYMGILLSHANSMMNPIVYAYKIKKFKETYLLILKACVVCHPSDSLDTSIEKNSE

[2] = biological target: T2, Adenosine receptor A2a (Homo sapiens, UniProt P29274); assay: Displacement of [3H]SCH-58261 from human Adenosine A2A receptor expressed in HEK293 cells; range 300-414; type: cell-based
T2 sequence (P29274 whole entry): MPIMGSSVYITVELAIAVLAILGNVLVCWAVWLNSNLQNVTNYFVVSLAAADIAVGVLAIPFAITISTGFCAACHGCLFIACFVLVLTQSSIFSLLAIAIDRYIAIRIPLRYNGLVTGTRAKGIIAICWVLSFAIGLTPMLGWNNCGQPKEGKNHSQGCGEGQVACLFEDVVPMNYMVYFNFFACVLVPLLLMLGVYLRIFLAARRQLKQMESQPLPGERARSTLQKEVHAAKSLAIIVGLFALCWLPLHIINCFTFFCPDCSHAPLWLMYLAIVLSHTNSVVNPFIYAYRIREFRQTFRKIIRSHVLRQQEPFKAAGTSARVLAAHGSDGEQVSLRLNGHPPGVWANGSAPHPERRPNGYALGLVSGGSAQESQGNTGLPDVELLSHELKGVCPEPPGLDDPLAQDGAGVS

[3] = biological target: T3, Adenosine receptor A2b (Homo sapiens, UniProt P29275); assay: Displacement of [3H]DPCPX from human Adenosine A2B receptor expressed in HEK293 cells; range 32-51; type: cell-based
T3 sequence (P29275 whole entry): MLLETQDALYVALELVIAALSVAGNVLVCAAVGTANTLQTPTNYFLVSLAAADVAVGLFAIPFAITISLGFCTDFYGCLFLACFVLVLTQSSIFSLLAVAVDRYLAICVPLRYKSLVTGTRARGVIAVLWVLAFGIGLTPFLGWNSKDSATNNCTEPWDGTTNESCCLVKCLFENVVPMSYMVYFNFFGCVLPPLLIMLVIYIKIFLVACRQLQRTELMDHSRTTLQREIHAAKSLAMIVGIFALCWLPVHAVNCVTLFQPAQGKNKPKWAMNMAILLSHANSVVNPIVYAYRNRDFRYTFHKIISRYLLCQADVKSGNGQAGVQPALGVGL
In short: (§1)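 Membranes from HEK-293 cells with human recombinant A2B receptor. Incubation 60 min at 25 °C in 50 mM Tris HCl, 10 mM MgCl2, 1 mM EDTA, 0.1 mM benzamidine, pH 7.4, with 2 IU/mL adenosine deaminase and 40 nM [3H]DPCPX. At least six to eight test concentrations. Nonspecific binding defined with NECA. n = 3-6.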

[4] = biological target: Adenosine receptors; A2b & A3 (Homo sapiens) (UniProt P29275+P0DMS8); assay: Selectivity ratio (h2B/hA3); type: protein assay
[5] = biological target: Adenosine receptors; A1 & A3 (Homo sapiens) (UniProt P30542+P0DMS8); assay: Selectivity ratio (hA1/hA3); type: protein assay
[6] = biological target: T4, Adenosine receptor A1 (Homo sapiens, UniProt P30542); assay: Displacement of [3H]DPCPX from human Adenosine A1 receptor expressed in CHO cells; range 453-609; type: cell-based
T4 sequence (P30542 whole entry): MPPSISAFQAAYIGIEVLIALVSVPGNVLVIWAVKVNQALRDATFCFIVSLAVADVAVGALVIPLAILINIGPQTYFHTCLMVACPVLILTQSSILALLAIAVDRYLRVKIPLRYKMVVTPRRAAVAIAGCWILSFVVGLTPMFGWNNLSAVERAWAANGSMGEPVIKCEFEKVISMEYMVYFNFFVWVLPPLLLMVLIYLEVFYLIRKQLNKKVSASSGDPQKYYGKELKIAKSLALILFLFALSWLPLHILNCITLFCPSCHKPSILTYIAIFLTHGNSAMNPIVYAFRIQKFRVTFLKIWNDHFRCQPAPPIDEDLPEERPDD
In short: (§2)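 Human recombinant A1 receptor in CHO cell membranes, resuspended in 50 mM Tris HCl pH 7.4. Displacement run 120 min at 25 °C with 1 nM [3H]DPCPX, 50 µg protein per assay, and at least six to eight test concentrations. Nonspecific binding defined with CHA. Bound and free separated on glass-fiber filters; filter radioactivity counted. n = 3-6.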

[7] = biological target: T3, Adenosine receptor A2b; assay: Displacement of [3H]DPCPX from human Adenosine A2B receptor expressed in HEK293 cells; range 127-203; type: cell-based
In short: (§3)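 HEK-293 membranes expressing the human receptor were incubated 60 min at 25 °C. Six to eight test concentrations were used. Nonspecific binding was set with NECA. n = 3-6.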

[8] = biological target: T4, Adenosine receptor A1; assay: Displacement of [3H]DPCPX from human Adenosine A1 receptor expressed in CHO cells; range 210-376; type: cell-based
[9] = biological target: T2, Adenosine receptor A2a; assay: Displacement of [3H]SCH-58261 from human Adenosine A2A receptor expressed in HEK293 cells; range 18-33; type: cell-based
[10] = biological target: T1, Adenosine receptor A3; assay: biochemical
[11] = biological target: T4, Adenosine receptor A1; assay: Displacement of [3H]DPCPX from human Adenosine A1 receptor expressed in CHO cells; range 358-468; type: cell-based
[12] = biological target: T3, Adenosine receptor A2b; assay: Displacement of [3H]DPCPX from human Adenosine A2B receptor expressed in HEK293 cells; range 43-58; type: cell-based; in short: as §3
[13] = biological target: T2, Adenosine receptor A2a; assay: Displacement of [3H]SCH-58261 from human Adenosine A2A receptor expressed in HEK293 cells; range 102-215; type: cell-based
[14] = biological target: T1, Adenosine receptor A3; assay: Displacement of [3H]MRE3008-F20 from human Adenosine A3 receptor expressed in HEK cells; range 0.12-0.37; type: cell-based, HEK293
[15] = biological target: T3, Adenosine receptor A2b; assay: Displacement of [3H]-DPCPX from human Adenosine A2B receptor expressed in HEK293 cells; range 125-218; type: cell-based; in short: as §3
[16] = biological target: T4, Adenosine receptor A1; assay: Displacement of [3H]DPCPX from human Adenosine A1 receptor expressed in CHO cells; range 180-345; type: cell-based; in short: as §2
[17] = biological target: T2, Adenosine receptor A2a; assay: Displacement of [3H]SCH-58261 from human Adenosine A2A receptor expressed in HEK293 cells; range 73-138; type: cell-based
[18] = biological target: T1, Adenosine receptor A3; assay: biochemical; remark: listed apart in the source
[19] = biological target: T3, Adenosine receptor A2b; assay: Displacement of [3H]DPCPX from human Adenosine A2B receptor expressed in HEK293 cells; range 162-237; type: cell-based; in short: as §1
[20] = biological target: T4, Adenosine receptor A1; assay: Displacement of [3H]DPCPX from human Adenosine A1 receptor expressed in CHO cells; range 216-412; type: cell-based; in short: as §2
[21] = biological target: T2, Adenosine receptor A2a; assay: Displacement of [3H]SCH-58261 from human Adenosine A2A receptor expressed in HEK293 cells; range 108-163; type: cell-based
[22] = biological target: T1, Adenosine receptor A3; assay: biochemical; remark: listed apart in the source
[23] = biological target: T3, Adenosine receptor A2b; assay: Displacement of [3H]DPCPX from human Adenosine A2B receptor expressed in HEK293 cells; range 183-278; type: cell-based; in short: as §1
[24] = biological target: T1, Adenosine receptor A3; assay: Inhibition of IB-MECA agonist-mediated cAMP production in CHO cell membranes expressing human Adenosine A3 receptor; range 2.0-4.3; type: functional, cell-based
[25] = biological target: T4, Adenosine receptor A1; assay: Displacement of [3H]DPCPX from human Adenosine A1 receptor expressed in CHO cells; range 262-814; type: cell-based; details: in the assay text read “range 602-814” for “range 262-814”; in short: as §2
[26] = biological target: T1, Adenosine receptor A3; assay: Displacement of [3H]MRE3008-F20 from human Adenosine A3 receptor expressed in HEK cells; range 0.28-0.41; type: cell-based, HEK293
[27] = biological target: T2, Adenosine receptor A2a; assay: Displacement of [3H]SCH-58261 from human Adenosine A2A receptor expressed in HEK293 cells; range 103-140; type: cell-based

Structure (SMILES): CCn1cc2c(nc(NC(=O)Nc3ccc(Cl)c(Cl)c3)n3nc(-c4ccco4)nc23)n1
- pKi [1]: 8.52
- pKi [2]: 6.45
- pKi [3]: 7.40
- Ratio [4]: 13
- Ratio [5]: 175
- pKi [6]: 6.28

Structure (SMILES): CCCCn1cc2c(nc(NC(=O)Nc3ccc(C)cc3)n3nc(-c4ccco4)nc23)n1
- pKi [7]: 6.79
- pKi [8]: 6.55
- pKi [9]: 7.62
- Ratio [4]: 767
- Ratio [5]: 1340
- pKi [10]: 9.68

Structure (SMILES): CCCCn1cc2c(nc(NC(=O)Nc3ccccc3)n3nc(-c4ccco4)nc23)n1
- pKi [11]: 6.39
- pKi [12]: 7.30
- pKi [13]: 6.83
- pKi [14]: 9.68
- Ratio [4]: 238
- Ratio [5]: 1950

Structure (SMILES): CCCn1cc2c(nc(NC(=O)Nc3ccccc3OC)n3nc(-c4ccco4)nc23)n1
- pKi [15]: 6.78
- pKi [16]: 6.60
- pKi [17]: 7.00
- Ratio [4]: 485
- Ratio [5]: 735
- pKi [18]: 9.47

Structure (SMILES): CCn1cc2c(nc(NC(=O)Nc3ccccc3OC)n3nc(-c4ccco4)nc23)n1
- pKi [19]: 6.71
- pKi [20]: 6.52
- pKi [21]: 6.88
- Ratio [4]: 350
- Ratio [5]: 536
- pKi [22]: 9.25

Structure (SMILES): Cn1cc2c(nc(NC(=O)Nc3ccc(F)cc3)n3nc(-c4ccco4)nc23)n1
- pKi [23]: 6.65
- pIC50 [24]: 8.52
- pKi [25]: 6.15
- pKi [26]: 9.47
- pKi [27]: 6.92
- Ratio [4]: 665
- Ratio [5]: 2060

Source: ChEMBL document CHEMBL1136016, “Synthesis, biological activity, and molecular modeling investigation of new pyrazolo[4,3-e]-1,2,4-triazolo[1,5-c]pyrimidine derivatives as human A(3) adenosine receptor antagonists” (J Med Chem, 2002)
